CHO-K1 Ca antag: counter-screen for M1 antagonists: effect in parental CHO-K1 cells. ATP-induced calcium, Fluo-8 fluorescence. inhibition, % at 3 µM. hit rate 0.6% among 360,000. AID 602250;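 active = inhibition above a per-plate cutoff, the plate's mean sample inhibition plus 3 SD, cut at about 24% in these data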;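 note: 0% = DMSO plus EC80 ATP and 100% = DMSO alone without ATP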
CHO-K1 Ca ag: counter-screen for M1 agonists: effect in parental CHO-K1 cells; hit rate 0.48% among 360,000; Fluo-8 calcium fluorescence; scaled to maximal ATP response, vehicle zero; AID 602248; activation, % at 3 µM; in the data active = activation above about 15%;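 note: untransfected CHO-K1 host cells lacking M1 receptor as counterscreen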
OX1R antag-1: blocks the human orexin 1 receptor; inhibition, % at 6.6 µM; hit rate 1.8% among 330,000; OX1R-expressing cells, FRET antagonist read-out; in the data active = inhibition mostly above about 38%, no sharp cut-off; inactive = mostly below about 40%;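 note: 0% = agonist challenge alone and 100% = reference antagonist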
Target sequence (O43613 whole entry, looked up): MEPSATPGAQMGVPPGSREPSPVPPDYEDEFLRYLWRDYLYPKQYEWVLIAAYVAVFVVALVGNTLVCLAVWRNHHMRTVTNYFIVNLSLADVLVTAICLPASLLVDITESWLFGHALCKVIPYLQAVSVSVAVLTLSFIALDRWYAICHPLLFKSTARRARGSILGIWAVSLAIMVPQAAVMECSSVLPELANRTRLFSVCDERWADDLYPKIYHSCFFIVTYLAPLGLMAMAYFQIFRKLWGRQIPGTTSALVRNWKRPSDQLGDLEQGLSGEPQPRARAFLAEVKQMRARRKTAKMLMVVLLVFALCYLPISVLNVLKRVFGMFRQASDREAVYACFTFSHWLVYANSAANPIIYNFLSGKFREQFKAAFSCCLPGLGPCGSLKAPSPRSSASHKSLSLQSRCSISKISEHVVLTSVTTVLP
OX1R antag-2: antagonists of human orexin 1 receptor; O43613; CHO/OX1R cells, Fluo-8 calcium fluorescence, orexin A; inhibition, % at 5 µM; hit rate 0.43% among 330,000; AID 434989;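 active = inhibition above its plate's threshold, mean inhibition of all tested compounds on the plate plus 3 SD, cut at about 37% in these data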;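 note: 0% = orexin A challenge wells and 100% = SB-334867-A antagonist wells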
CHO-K1 Ca PAM: M1 PAM counterscreen hit in parental CHO-K1 cells. hit rate 0.02% among 360,000. activation, % at 3 µM. ATP EC20, Fluo-8 calcium fluorescence; 0% at ATP EC20, 100% at ATP max;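 active = activation above the run cutoff, the mean activation of all test compounds plus 3 SD, cut at about 40% in these data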;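 note: peak over basal fluorescence ratio in a 140 s read after ATP addition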
CHO parental Ca: counter-screen: ATP calcium response change in parental CHO cells. inhibition, % at 5.6 µM. hit rate 0.63% among 330,000. parental CHO-K1, ATP-induced calcium, Fluo-8 fluorescence;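 active = inhibition above that plate's mean sample inhibition plus 3 SD, cut at about 26% in these data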;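 note: 0% = ATP-challenged DMSO wells and 100% = DMSO wells without ATP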
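Test system: untransfected parental CHO cell line; also added: ATP stimulus; dosing: 5.6 µM, single dose; signal: calcium-sensitive Fluo-8 fluorescence; measure: percent inhibition of ATP-evoked calcium rise, normalized to controls; benchmarks: low control ATP plus DMSO, high control DMSO only; replication: one well per compound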
OX1R Ca confirm: OX1R (human) antagonism, confirmed; shares compounds with OX1R antag-2; CHO/OX1R cells, orexin A calcium Fluo-8 fluorescence; inhibition, % at 5 µM; hit rate 38% among 1,100; AID 492963; in the data active = inhibition above about 29%;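 note: 0% = agonist challenge alone and 100% = reference antagonist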
CHO Ca counter: counter-screen: parental CHO calcium response change, triplicate; parental CHO-K1, ATP-induced calcium, Fluo-8 fluorescence; inhibition, % at 5.6 µM; shares compounds with OX1R antag-2; hit rate 9.3% among 1,100; AID 492965;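 active = inhibition above a per-plate limit, the mean inhibition of that plate's test compounds plus 3 SD, cut at about 25% in these data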;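 note: 0% = ATP challenge with DMSO and 100% = DMSO without ATP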
OX1R HTRF conf: OX1R (human) antagonism, HTRF confirmed; inhibition, % at 6.6 µM; shares compounds with OX1R antag-1; hit rate 49% among 1,800; OX1R-expressing cells, HTRF antagonist assay; in the data active = inhibition above about 55%;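 note: CHO cells expressing OX1R stimulated with orexin A at about EC80; 0% = agonist challenge alone and 100% = reference antagonist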
CHO-K1 HTRF: signal in parental CHO-K1 cells, OX1R antagonist counter-screen | shares compounds with OX1R antag-1 | HTRF counterscreen | inhibition, % at 6.6 µM | hit rate 48% among 1,800 | AID 493232; in the data active = inhibition above about 17%;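 note: 0% = agonist challenge with vehicle and 100% = vehicle alone without agonist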
Numbers without * were called inactive; nt = no result shown. In the library only some 2.9% were active in any assay of this set; here they are far more common.

SMILES	CHO-K1 Ca antag	CHO-K1 Ca ag	OX1R antag-1	OX1R antag-2	CHO-K1 Ca PAM	CHO parental Ca	OX1R HTRF conf	CHO-K1 HTRF	others
Cc1ccc(C(=O)O)cc1N=Nc1c(O)[nH]c(=O)[nH]c1=O	-19	1	154*	4	6	-3	57*	101*
c1ccc2c[n+](CCCCCCCCCC[n+]3ccc4ccccc4c3)ccc2c1	-17	1	nt	nt	13	nt	nt	nt
C[C@@H]1CN([C@@H](C)CO)C(=O)CCCn2nncc2CO[C@@H]1CN(C)C(=O)Oc1cccc2ccccc12	-10	0	nt	nt	16	nt	nt	nt
CN1CCN(c2ccc([N+](=O)[O-])c3cccnc23)CC1	22	0	128*	-21	-9	-16	43	64*
CC(=O)N1CN2CN(C(C)=O)CC(C(=O)c3ccc([N+](=O)[O-])cc3)(C2)C1	2	0	93*	-8	0	-3	58*	52*
CCCCCCC[n+]1ccc(-c2cc[n+](CCCCCCC)cc2)cc1	3	0	140*	-10	-7	-10	60*	91*
O=[N+]([O-])c1ccc(N2CCCC2)c2ccncc12	-6	6	87*	-16	-9	-3	44	69*
CC(C)CCn1c(N)c(C(=O)OCC2CCCO2)c2nc3ccccc3nc21 (centres undefined)	11	2	53	6	-4	4	nt	nt
CCc1nnc(NC(=O)CCc2nc(C3=CCN(C)CC3)no2)s1	-6	0	98*	-1	2	-4	14	11
CC12CN3CN(C1)CC(c1ccccc1)(C3)C2=O	5	0	2	-7	9	2	nt	nt
O=C(COc1ccccc1)N1CCN(CC2CC=CCC2)CC1 (centres undefined)	5	4	3	-8	11	-4	nt	nt
Cc1ccc(C)c(NP(=O)(Oc2ccccc2)Oc2ccccc2)c1	18	8	42*	81*	4	14	58*	13	OX1R Ca confirm=12;CHO Ca counter=-14
O=C(O)c1cccc(N=Nc2c(O)[nH]c(=O)[nH]c2=O)c1	-8	0	138*	3	-1	-13	62*	92*
O=C1NC(=O)C(=Cc2ccc(N3CCOCC3)o2)C(=O)N1	1	2	92*	-15	-10	3	50	99*
Cc1ccc(N=Nc2c(O)[nH]c(=O)[nH]c2=O)c([N+](=O)[O-])c1	3	0	124*	-8	-2	-3	38	56*
CCCCn1c(N)c(C(=O)OCC2CCCO2)c2nc3ccccc3nc21 (centres undefined)	-4	3	100*	78*	18	-23	34	14	OX1R Ca confirm=-3;CHO Ca counter=-5
CC(C)c1ccc(N=Nc2c(O)[nH]c(=O)[nH]c2=O)cc1	-4	0	20	-7	14	-1	nt	nt
CN1CCN(C(=O)COc2ccc(N(C)S(=O)(=O)c3ccc(F)cc3)cc2)CC1	6	0	20	-13	-9	-4	nt	nt
CN1CCN(c2ccc([N+](=O)[O-])c(N3CCCCC3)c2)CC1	-12	0	24	-9	12	2	nt	nt
CCOC(=O)c1sc(N=Nc2c(O)[nH]c(=O)[nH]c2=O)c(C(=O)OCC)c1C	nt	nt	7	-6	nt	4	nt	nt
CCOC(=O)Cn1cc([N+](=O)[O-])nc1[N+](=O)[O-]	-14	0	92*	-14	10	0	42	53*
C[C@@H]1CN([C@@H](C)CO)C(=O)CCCn2cc(nn2)CO[C@H]1CN(C)C(=O)Oc1ccc2ccccc2c1	-7	1	nt	nt	23	nt	nt	nt
O=c1[nH]c(O)c(N=Nc2ccc([N+](=O)[O-])cc2)c(=O)[nH]1	-16	0	89*	-25	19	2	62*	99*
O=c1[nH]c(O)c(C=Nc2ccccc2[N+](=O)[O-])c(=O)[nH]1	nt	nt	18	-17	nt	-7	nt	nt
O=[N+]([O-])c1ccc(NC2CCCC2)c2ccncc12	-13	6	31	-2	1	22	nt	nt
SMILES	CHO-K1 Ca antag	CHO-K1 Ca ag	OX1R antag-1	OX1R antag-2	CHO-K1 Ca PAM	CHO parental Ca	OX1R HTRF conf	CHO-K1 HTRF	others
Nc1cc(Cl)c2nonc2c1[N+](=O)[O-]	12	1	113*	31	16	25	85*	85*
CC(=O)N1CN2CN(C(C)=O)CC(C(=O)c3ccccc3)(C2)C1	9	0	13	-16	3	5	nt	nt
Cc1ccc2[nH]c3c(c2c1)CN(C(=O)CN1C[C@H]2C[C@@H](C1)c1cccc(=O)n1C2)CC3	-2	0	7	-17	-2	-13	nt	nt
CCOc1cc2c(cc1OCC)-n1cccc1C(c1cc(OC)ccc1F)NC2 (centres undefined)	-14	1	9	-16	4	-24	nt	nt
COc1ccc(-c2cc(=O)oc3c(C)c(OC(C)C(=O)N4C[C@H]5C[C@@H](C4)c4cccc(=O)n4C5)ccc23)cc1 (some centres undefined)	-11	0	25	-43	15	-15	nt	nt
C[n+]1ccc(-c2ccccc2)c2ccccc21	-4	0	96*	4	7	-1	76*	84*
O=C1OC(c2ccc([N+](=O)[O-])cc2)=N/C1=C/N1CC2CC(C1)c1cccc(=O)n1C2 (centres undefined)	20	0	80*	-5	-20	-16	25	18*

Screening data deposited in PubChem BioAssay by The Scripps Research Institute Molecular Screening Center.
